In ChEMBL document CHEMBL4229344 (Eur J Med Chem, 2018) one finds Activity and GI50 data, which are given here for one compound.

A value given as a limit tells only on which side of the number the result lay.

Series [1] addresses Uncharacterized serine/threonine-protein kinase SBK3 (Homo sapiens) (UniProt P0C264). Description: Binding affinity to wild-type human partial length SgK110 (L22 to R329 residues) expressed in bacterial expression system assessed as residual binding level at 1 uM by Kinomescan method relative to control. In outline:
(§1)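 KINOMEscan competition binding against a panel of 468 purified kinases/mutants, compound tested at 1 μM; readout is relative binding activity versus control.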

Series [2] addresses Tyrosine-protein kinase ITK/TSK (Homo sapiens) (UniProt Q08881). Description: Binding affinity to wild-type human partial length ITK (R335 to L620 residues) expressed in bacterial expression system assessed as residual binding level at 1 uM by Kinomescan method relative to control.
Series [3] deals with Insulin-like growth factor 1 receptor (Homo sapiens) (UniProt P08069). Description: Binding affinity to wild-type human partial length IGF1R (L972 to D1294 residues) expressed in bacterial expression system assessed as residual binding level at 1 uM by Kinomescan method relative to control.
In series [4] the target is Calcium-dependent protein kinase 1 (Plasmodium falciparum) (UniProt P62344). Description: Binding affinity to wild-type Plasmodium falciparum 3D7 full length CDPK1 (M1 to S524 residues) expressed in mammalian expression system assessed as residual binding level at 1 uM by Kinomescan method relative to control. The gist of the method: (§2)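 KINOMEscan competition binding against 468 purified kinases/mutants, test compound at 1 µM; residual binding relative to control.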
Calcium-dependent protein kinase 1 (Plasmodium falciparum), sequence (P62344 2-524 limits assumed): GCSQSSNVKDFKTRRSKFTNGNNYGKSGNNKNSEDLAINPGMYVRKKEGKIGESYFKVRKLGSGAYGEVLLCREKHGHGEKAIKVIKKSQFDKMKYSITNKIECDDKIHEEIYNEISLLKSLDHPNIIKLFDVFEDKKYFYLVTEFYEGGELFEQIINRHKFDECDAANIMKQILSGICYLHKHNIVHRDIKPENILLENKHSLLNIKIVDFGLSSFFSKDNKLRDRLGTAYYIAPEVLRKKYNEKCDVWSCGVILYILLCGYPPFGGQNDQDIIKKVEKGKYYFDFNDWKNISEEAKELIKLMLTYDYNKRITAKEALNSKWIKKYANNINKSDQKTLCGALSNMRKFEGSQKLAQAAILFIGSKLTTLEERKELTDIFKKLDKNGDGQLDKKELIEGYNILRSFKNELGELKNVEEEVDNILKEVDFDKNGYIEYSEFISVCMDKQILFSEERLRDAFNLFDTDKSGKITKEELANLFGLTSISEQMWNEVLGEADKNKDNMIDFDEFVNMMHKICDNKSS

Series [5] deals with Tyrosine-protein kinase ABL1 (Homo sapiens), P00519 [H396P]. Kind of series: Binding affinity to human phosphorylated ABL1 H396P mutant (S229 to K512 residues) expressed in mammalian expression system assessed as residual binding level at 1 uM by Kinomescan method relative to control. The gist of the method:
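Single-concentration (1 μM) competition-binding screen run by KINOMEscan against a panel of 468 purified kinases and mutants. The read-out is the relative binding activity of the test compound to each kinase.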

For series [6], the target named is Calcium/calmodulin-dependent protein kinase type 1D (Homo sapiens) (UniProt Q8IU85). Kind of series: Binding affinity to wild-type human partial length CAMK1D (M1 to K299 residues) expressed in bacterial expression system assessed as residual binding level at 1 uM by Kinomescan method relative to control. The gist of the method:
(§3)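 Kinome-wide competition binding screen against a panel of 468 purified kinases/mutants, with the test compound at a single concentration of 1 μM. Read-out is the relative binding activity of each kinase in the presence of compound.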

Series [7] concerns the target Cyclin-dependent kinase 16 (Homo sapiens) (UniProt Q00536). Kind of series: Binding affinity to wild-type human partial length PCTK1 (G160 to A474 residues) expressed in mammalian expression system assessed as residual binding level at 1 uM by Kinomescan method relative to control.
The target of series [8] is Casein kinase I isoform gamma-1 (Homo sapiens) (UniProt Q9HCP0). Description: Binding affinity to wild-type human partial length CSNK1G1 (T15 to S353 residues) expressed in bacterial expression system assessed as residual binding level at 1 uM by Kinomescan method relative to control.
The subject of series [9] is Tyrosine-protein kinase ABL1 (Homo sapiens), P00519 [F317L]. Kind of series: Binding affinity to human non-phosphorylated ABL1 F317L mutant (S229 to K512 residues) expressed in mammalian expression system assessed as residual binding level at 1 uM by Kinomescan method relative to control. In outline:
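Kinome-wide single-concentration binding screen (KINOMEscan) at 1 μM against a panel of 468 purified kinases and mutants. Read-out is relative binding of each kinase compared with control. Selectivity across the panel was summarised as an S(10) score.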

Series [10] concerns the target Ephrin type-A receptor 4 (Homo sapiens) (UniProt P54764). Description: Binding affinity to wild-type human partial length EPHA4 (T601 to R897 residues) expressed in bacterial expression system assessed as residual binding level at 1 uM by Kinomescan method relative to control. In outline:
as §3

Series [11] concerns the target Serine/threonine-protein kinase Nek10 (Homo sapiens) (UniProt Q6ZWH5). Kind of series: Binding affinity to wild-type human partial length NEK10 (L488 to R809 residues) expressed in mammalian expression system assessed as residual binding level at 1 uM by Kinomescan method relative to control.
The target of series [12] is Calcium/calmodulin-dependent protein kinase kinase 2 (Homo sapiens) (UniProt Q96RR4). Description: Binding affinity to wild-type human partial length CAMKK2 (D65 to V471 residues) expressed in bacterial expression system assessed as residual binding level at 1 uM by Kinomescan method relative to control. The gist of the method:
as §3

Series [13] in a line: Cytotoxicity against mouse BA/F3 cells after 72 hrs by CellTiter-Glo or CCK-8 assay. The class given is cell-based, BaF3. In outline: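 Parental BaF3 or IL-3-independent TEL-kinase BaF3 lines, made by retroviral infection and puromycin selection, grown in RPMI 1640 with 10% FBS. Cells seeded at 1–3 × 10^4 cells/mL with serial compound concentrations for 72 h. Viability read by CellTiter-Glo luminescence or CCK-8 absorbance at 450/655 nm and normalised to DMSO. GI50 obtained by triplicate testing with linear regression. Selectivity is the ratio of the two GI50 values.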
(ATP-based viability assays read luminescence as a measure of living cells.)

Series [14] addresses TRAF2 and NCK-interacting protein kinase (Homo sapiens) (UniProt Q9UKE5). Kind of series: Binding affinity to wild-type human partial length TNIK (D4 to K311 residues) expressed in bacterial expression system assessed as residual binding level at 1 uM by Kinomescan method relative to control. In outline:
as §1

For series [15], the target named is Serine/threonine-protein kinase B-raf (Homo sapiens) (UniProt P15056). Kind of series: Binding affinity to wild-type human partial length BRAF (S429 to E741 residues) expressed in mammalian expression system assessed as residual binding level at 1 uM by Kinomescan method relative to control. In outline:
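Single-concentration KINOMEscan (DiscoverX) binding screen at 1 μM against a panel of 468 purified kinases and mutants. The read-out is binding relative to control.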

Series [16] concerns the target Dual specificity protein kinase CLK4 (Homo sapiens) (UniProt Q9HAZ1). Kind of series: Binding affinity to wild-type human partial length CLK4 (R135 to K481 residues) expressed in bacterial expression system assessed as residual binding level at 1 uM by Kinomescan method relative to control. The gist of the method: as §3
Series [17] deals with Myosin light chain kinase 2, skeletal/cardiac muscle (Homo sapiens) (UniProt Q9H1R3). Kind of series: Binding affinity to wild-type human partial length MYLK2 (D258 to K570 residues) expressed in bacterial expression system assessed as residual binding level at 1 uM by Kinomescan method relative to control.
Series [18] concerns the target Ribosomal protein S6 kinase alpha-3 (Homo sapiens) (UniProt P51812). Kind of series: Binding affinity to wild-type human partial length C-terminal RSK2 kinase domain 2 (V402 to S715 residues) expressed in mammalian expression system assessed as residual binding level at 1 uM by Kinomescan method relative to control.
Series [19] has as its target Glycogen synthase kinase-3 beta (Homo sapiens) (UniProt P49841). Description: Binding affinity to wild-type human full length GSK3B (M1 to T433 residues) expressed in mammalian expression system assessed as residual binding level at 1 uM by Kinomescan method relative to control. In outline: as §2
Series [20] concerns the target Serine/threonine-protein kinase pim-3 (Homo sapiens) (UniProt Q86V86). Kind of series: Binding affinity to wild-type human partial length PIM3 (G16 to A317 residues) expressed in bacterial expression system assessed as residual binding level at 1 uM by Kinomescan method relative to control.

Calcium/calmodulin-dependent protein kinase type 1D (Homo sapiens), sequence (Q8IU85 whole entry, looked up, the tested form may be a part): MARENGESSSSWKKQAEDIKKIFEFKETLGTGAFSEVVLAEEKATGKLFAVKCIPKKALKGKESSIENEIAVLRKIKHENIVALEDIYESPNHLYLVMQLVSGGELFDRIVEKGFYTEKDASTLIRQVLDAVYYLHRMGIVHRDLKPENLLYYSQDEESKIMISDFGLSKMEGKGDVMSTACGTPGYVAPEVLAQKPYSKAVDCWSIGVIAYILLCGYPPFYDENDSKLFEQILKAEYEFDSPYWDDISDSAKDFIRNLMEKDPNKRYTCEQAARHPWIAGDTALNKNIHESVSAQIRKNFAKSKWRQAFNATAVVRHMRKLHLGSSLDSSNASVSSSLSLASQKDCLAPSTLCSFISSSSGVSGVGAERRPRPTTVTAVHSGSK
Ephrin type-A receptor 4 (Homo sapiens), sequence (P54764 whole entry, the tested form may be a part): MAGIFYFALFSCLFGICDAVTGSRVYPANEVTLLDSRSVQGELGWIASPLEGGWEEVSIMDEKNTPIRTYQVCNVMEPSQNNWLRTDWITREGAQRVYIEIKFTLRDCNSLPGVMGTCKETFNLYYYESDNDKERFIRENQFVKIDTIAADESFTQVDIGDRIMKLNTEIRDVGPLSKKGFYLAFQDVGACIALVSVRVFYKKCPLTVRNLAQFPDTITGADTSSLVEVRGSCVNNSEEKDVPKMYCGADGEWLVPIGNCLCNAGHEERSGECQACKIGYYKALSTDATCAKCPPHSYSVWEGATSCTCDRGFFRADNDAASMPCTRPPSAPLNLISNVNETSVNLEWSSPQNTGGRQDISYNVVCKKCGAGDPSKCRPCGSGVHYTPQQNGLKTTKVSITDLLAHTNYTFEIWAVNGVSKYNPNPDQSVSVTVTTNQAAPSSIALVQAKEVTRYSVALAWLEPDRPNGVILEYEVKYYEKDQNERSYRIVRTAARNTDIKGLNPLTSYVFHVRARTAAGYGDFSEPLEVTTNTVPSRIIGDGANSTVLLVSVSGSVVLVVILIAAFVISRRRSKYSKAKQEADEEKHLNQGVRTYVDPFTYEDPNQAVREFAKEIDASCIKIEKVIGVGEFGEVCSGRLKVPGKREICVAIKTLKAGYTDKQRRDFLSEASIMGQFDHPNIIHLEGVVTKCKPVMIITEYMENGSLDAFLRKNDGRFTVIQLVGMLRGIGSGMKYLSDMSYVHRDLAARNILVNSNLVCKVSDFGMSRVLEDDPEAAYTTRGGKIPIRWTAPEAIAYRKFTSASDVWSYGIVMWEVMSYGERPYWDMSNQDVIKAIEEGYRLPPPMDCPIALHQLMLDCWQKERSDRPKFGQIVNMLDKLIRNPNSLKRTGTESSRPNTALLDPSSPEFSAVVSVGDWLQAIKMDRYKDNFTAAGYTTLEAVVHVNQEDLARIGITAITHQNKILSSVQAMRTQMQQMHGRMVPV
Serine/threonine-protein kinase Nek10 (Homo sapiens), sequence (Q6ZWH5 whole entry, the tested form may be a part): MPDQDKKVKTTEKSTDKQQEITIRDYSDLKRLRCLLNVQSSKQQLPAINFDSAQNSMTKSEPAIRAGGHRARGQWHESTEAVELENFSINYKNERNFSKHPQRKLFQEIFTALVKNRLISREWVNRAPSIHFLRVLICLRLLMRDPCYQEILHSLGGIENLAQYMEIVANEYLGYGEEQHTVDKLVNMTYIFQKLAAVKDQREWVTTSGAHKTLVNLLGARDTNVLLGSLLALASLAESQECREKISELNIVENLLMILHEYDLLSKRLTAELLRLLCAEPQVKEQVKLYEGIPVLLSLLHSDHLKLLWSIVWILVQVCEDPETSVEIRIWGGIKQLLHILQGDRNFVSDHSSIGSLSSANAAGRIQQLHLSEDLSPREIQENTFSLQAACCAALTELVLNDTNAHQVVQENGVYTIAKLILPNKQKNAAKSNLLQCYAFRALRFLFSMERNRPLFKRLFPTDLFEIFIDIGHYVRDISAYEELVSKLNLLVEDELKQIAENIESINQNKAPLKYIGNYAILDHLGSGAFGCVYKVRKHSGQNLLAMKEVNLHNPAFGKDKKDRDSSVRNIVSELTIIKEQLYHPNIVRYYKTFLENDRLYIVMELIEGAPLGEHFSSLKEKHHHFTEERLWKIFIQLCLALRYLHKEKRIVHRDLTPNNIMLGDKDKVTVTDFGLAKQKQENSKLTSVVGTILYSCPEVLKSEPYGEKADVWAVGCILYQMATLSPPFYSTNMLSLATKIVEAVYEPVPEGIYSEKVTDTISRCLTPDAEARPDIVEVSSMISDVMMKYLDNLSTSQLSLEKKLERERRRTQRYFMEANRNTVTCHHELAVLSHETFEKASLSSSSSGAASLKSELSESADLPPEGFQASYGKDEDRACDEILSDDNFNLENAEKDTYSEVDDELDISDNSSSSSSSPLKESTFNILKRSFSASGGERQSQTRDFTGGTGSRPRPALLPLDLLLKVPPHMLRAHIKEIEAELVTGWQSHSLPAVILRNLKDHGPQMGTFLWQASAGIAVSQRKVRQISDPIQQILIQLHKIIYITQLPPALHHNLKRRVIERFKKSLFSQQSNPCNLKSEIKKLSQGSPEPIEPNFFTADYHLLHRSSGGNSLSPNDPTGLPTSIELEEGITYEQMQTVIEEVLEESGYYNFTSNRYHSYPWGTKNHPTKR
Serine/threonine-protein kinase B-raf (Homo sapiens), sequence (P15056 whole entry, the tested form may be a part): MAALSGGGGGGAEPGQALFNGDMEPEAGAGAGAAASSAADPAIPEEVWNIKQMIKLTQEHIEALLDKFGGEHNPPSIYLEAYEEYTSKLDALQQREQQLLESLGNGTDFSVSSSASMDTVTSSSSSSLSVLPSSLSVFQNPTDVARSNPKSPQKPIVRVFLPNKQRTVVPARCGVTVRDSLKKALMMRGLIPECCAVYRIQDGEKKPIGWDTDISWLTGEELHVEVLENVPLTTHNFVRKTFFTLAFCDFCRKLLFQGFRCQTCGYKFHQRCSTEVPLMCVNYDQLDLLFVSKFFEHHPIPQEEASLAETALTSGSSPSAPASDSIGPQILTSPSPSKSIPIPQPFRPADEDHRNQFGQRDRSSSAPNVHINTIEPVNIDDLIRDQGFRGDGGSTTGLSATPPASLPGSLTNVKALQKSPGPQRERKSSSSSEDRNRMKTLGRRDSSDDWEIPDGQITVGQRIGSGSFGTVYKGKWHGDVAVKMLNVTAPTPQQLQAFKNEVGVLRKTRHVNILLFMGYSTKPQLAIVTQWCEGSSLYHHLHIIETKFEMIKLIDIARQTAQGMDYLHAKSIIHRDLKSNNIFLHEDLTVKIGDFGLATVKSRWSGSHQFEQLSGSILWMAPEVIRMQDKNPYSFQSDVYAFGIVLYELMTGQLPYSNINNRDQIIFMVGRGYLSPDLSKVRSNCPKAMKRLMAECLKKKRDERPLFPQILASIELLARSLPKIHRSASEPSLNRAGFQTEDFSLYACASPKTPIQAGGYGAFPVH
Dual specificity protein kinase CLK4 (Homo sapiens), sequence (Q9HAZ1 whole entry, looked up, the tested form may be a part): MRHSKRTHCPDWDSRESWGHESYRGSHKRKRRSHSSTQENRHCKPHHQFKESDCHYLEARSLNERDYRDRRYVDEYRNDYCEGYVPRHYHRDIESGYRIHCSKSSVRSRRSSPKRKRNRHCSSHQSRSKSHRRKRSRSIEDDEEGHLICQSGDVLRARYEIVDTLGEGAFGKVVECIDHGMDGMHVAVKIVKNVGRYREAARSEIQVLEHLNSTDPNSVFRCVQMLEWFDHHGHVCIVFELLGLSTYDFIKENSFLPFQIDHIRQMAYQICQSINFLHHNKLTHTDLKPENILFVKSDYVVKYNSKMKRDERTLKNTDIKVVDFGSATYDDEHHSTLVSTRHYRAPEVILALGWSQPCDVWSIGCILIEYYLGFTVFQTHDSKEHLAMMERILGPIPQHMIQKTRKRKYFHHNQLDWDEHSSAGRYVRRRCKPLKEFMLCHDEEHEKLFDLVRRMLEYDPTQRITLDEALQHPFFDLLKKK
Uncharacterized serine/threonine-protein kinase SBK3 (Homo sapiens), sequence (P0C264 whole entry, the tested form may be a part): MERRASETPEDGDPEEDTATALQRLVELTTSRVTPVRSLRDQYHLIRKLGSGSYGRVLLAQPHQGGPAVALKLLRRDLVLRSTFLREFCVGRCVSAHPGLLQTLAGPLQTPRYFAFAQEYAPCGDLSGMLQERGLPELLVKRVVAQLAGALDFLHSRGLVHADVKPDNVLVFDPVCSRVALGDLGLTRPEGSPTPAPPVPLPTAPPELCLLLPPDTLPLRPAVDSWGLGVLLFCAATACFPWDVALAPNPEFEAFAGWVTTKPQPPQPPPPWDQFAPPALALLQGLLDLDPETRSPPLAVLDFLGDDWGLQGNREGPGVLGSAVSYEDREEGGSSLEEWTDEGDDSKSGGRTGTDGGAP

As a reminder, the GI50 is the concentration giving 50% growth inhibition. Read a high GI50 as less potent growth inhibition. On to `Cc1ccc(NC(=O)c2ccc(CN(CCN(C)C)C(=O)c3cccnc3)cc2)cc1Nc1nccc(-c2cccnc2)n1`, for which the Activity in series [1] was 72%; in [2] it was 100%; in series [3], 95%; in series [4] it was 82%; in series [5], 97%; in [6] it was 84%. The Activity was 100% in series [7]; 90% in series [8]; 79% in series [9]; 94% in series [10]; 100% in series [11]; 91% in series [12]. The Activity came out at 83% in series [14]; 88% in series [15]; 66% in series [16]; 100% in series [17]; 100% in series [18]; 87% in series [19]. Further, the Activity in series [20] was found to be 100%. For the same compound, in series [13], the GI50 at 72 h was over 10 µM.
